Assay results from ChEMBL document CHEMBL3286111, “Tryptophan hydroxylase 1 (Tph-1)-targeted bone anabolic agents for osteoporosis” (J Med Chem, 2014).

Test: Cytotoxicity against rat RBL2H3 cells by MTT assay
Assay type: cell-based
Parameters: concentration or dose not given beside the values
Conditions: rbl-2h3
Procedure, shortened: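 RBL2H3 cells (α-MEM) or PC12 cells (D-MEM), both with 10% FBS, treated at a single dose in 0.1% DMSO; 0.1% DMSO control; 37 °C, 5% CO2. MTT (5 mg/mL) added 4 h before the end, then SDS/DMF lysis buffer (pH 7.2) for 6 h; absorbance read at 570 nm. Cytotoxicity % calculated from background-corrected OD versus control.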

**Q.** For `C[C@H]1[C@H](C)CC[C@]2(C(=O)O)CC[C@]3(C)C(=CC[C@@H]4[C@@]5(C)Cc6c([nH]c7ccc(Br)cc67)C(C)(C)[C@@H]5CC[C@]43C)[C@H]12`, which Activity is on record?
**A.** 3.7%

**Q.** With `CCOC(=O)CNC(=O)[C@]12CC[C@@H](C)[C@H](C)[C@H]1C1=CC[C@@H]3[C@@]4(C)Cc5c([nH]c6ccc(Br)cc56)C(C)(C)[C@@H]4CC[C@@]3(C)[C@]1(C)CC2` as the compound, how does the Activity read?
**A.** 1.7%

**Q.** Which Activity does the source give for `COC(=O)C(Cc1ccccc1)NC(=O)[C@]12CC[C@@H](C)[C@H](C)[C@H]1C1=CC[C@@H]3[C@@]4(C)Cc5cnoc5C(C)(C)[C@@H]4CC[C@@]3(C)[C@]1(C)CC2` (some centres not stated) here?
**A.** 0.8%

**Q.** With `COC(=O)C(Cc1ccccc1)NC(=O)[C@]12CC[C@@H](C)[C@H](C)[C@H]1C1=CC[C@@H]3[C@@]4(C)Cc5c([nH]c6ccc(Cl)cc56)C(C)(C)[C@@H]4CC[C@@]3(C)[C@]1(C)CC2` (some centres not stated) as the compound, how does the Activity read?
**A.** 1.6%

**Q.** With `COC(=O)C(CC(C)C)NC(=O)[C@]12CC[C@@H](C)[C@H](C)[C@H]1C1=CC[C@@H]3[C@@]4(C)CCC(=O)C(C)(C)[C@@H]4CC[C@@]3(C)[C@]1(C)CC2` (some centres not stated) as the compound, how does the Activity read?
**A.** 2.6%

**Q.** For `COC(=O)C(Cc1ccccc1)NC(=O)[C@]12CC[C@@H](C)[C@H](C)[C@H]1C1=CC[C@@H]3[C@@]4(C)CC[C@H](OC(C)=O)C(C)(C)[C@@H]4CC[C@@]3(C)[C@]1(C)CC2` (some centres not stated), which Activity is on record?
**A.** 12.4%

**Q.** With `CC(=O)O[C@H]1CC[C@]2(C)[C@H]3CC=C4[C@@H]5[C@@H](C)[C@H](C)CC[C@]5(C(=O)O)CC[C@@]4(C)[C@]3(C)CC[C@H]2C1(C)C` [O-ACETYLURSOLIC ACID] as the compound, how does the Activity read?
**A.** 4.1%

**Q.** With `CCOC(=O)CNC(=O)[C@]12CC[C@@H](C)[C@H](C)[C@H]1C1=CC[C@@H]3[C@@]4(C)C=C(C#N)C(=O)C(C)(C)[C@@H]4CC[C@@]3(C)[C@]1(C)CC2` as the compound, how does the Activity read?
**A.** 50.1%

**Q.** Which Activity does the source give for `COC(=O)C(CC(C)C)NC(=O)[C@]12CC[C@@H](C)[C@H](C)[C@H]1C1=CC[C@@H]3[C@@]4(C)Cc5cncnc5C(C)(C)[C@@H]4CC[C@@]3(C)[C@]1(C)CC2` (some centres not stated) here?
**A.** 10.3%

**Q.** For `CCOC(=O)CNC(=O)[C@]12CC[C@@H](C)[C@H](C)[C@H]1C1=CC[C@@H]3[C@@]4(C)Cc5cn[nH]c5C(C)(C)[C@@H]4CC[C@@]3(C)[C@]1(C)CC2`, which Activity is on record?
**A.** 0.4%

**Q.** For `C[C@H]1[C@H](C)CC[C@]2(C(=O)NC3CCN(Cc4ccccc4)CC3)CC[C@]3(C)C(=CC[C@@H]4[C@@]5(C)Cc6nc7ccccc7nc6C(C)(C)[C@@H]5CC[C@]43C)[C@H]12`, which Activity is on record?
**A.** 51.1%

**Q.** For `COC(=O)C(CC(C)C)NC(=O)[C@]12CC[C@@H](C)[C@H](C)[C@H]1C1=CC[C@@H]3[C@@]4(C)Cc5nc6ccccc6nc5C(C)(C)[C@@H]4CC[C@@]3(C)[C@]1(C)CC2` (some centres not stated), which Activity is on record?
**A.** 0.5%

**Q.** Which Activity does the source give for `COC(=O)C(CC(C)C)NC(=O)[C@]12CC[C@@H](C)[C@H](C)[C@H]1C1=CC[C@@H]3[C@@]4(C)Cc5cnn(-c6ccccc6)c5C(C)(C)[C@@H]4CC[C@@]3(C)[C@]1(C)CC2` (some centres not stated) here?
**A.** 1.8%

**Q.** Which Activity does the source give for `COC(=O)C(CC(C)C)NC(=O)[C@]12CC[C@@H](C)[C@H](C)[C@H]1C1=CC[C@@H]3[C@@]4(C)Cc5c([nH]c6ccc(Cl)cc56)C(C)(C)[C@@H]4CC[C@@]3(C)[C@]1(C)CC2` (some centres not stated) here?
**A.** 15%

**Q.** Which Activity does the source give for `COC(=O)C(Cc1ccccc1)NC(=O)[C@]12CC[C@@H](C)[C@H](C)[C@H]1C1=CC[C@@H]3[C@@]4(C)Cc5cnn(-c6ccccc6)c5C(C)(C)[C@@H]4CC[C@@]3(C)[C@]1(C)CC2` (some centres not stated) here?
**A.** 0.9%

**Q.** With `COC(=O)C(CC(C)C)NC(=O)[C@]12CC[C@@H](C)[C@H](C)[C@H]1C1=CC[C@@H]3[C@@]4(C)Cc5nc6cc(Cl)c(Cl)cc6nc5C(C)(C)[C@@H]4CC[C@@]3(C)[C@]1(C)CC2` (some centres not stated) as the compound, how does the Activity read?
**A.** 0.7%

**Q.** For `COC(=O)C(Cc1ccccc1)NC(=O)[C@]12CC[C@@H](C)[C@H](C)[C@H]1C1=CC[C@@H]3[C@@]4(C)CCC(=O)C(C)(C)[C@@H]4CC[C@@]3(C)[C@]1(C)CC2` (some centres not stated), which Activity is on record?
**A.** 1.1%
